KCNK9 block: blocks the human KCNK9 two-pore domain potassium channel; Q9NPC2; 1.2% of 310,000 active; HEK293 KCNK9, FluxOR thallium flux fluorescence; hits give low values; B-score at 10 µM;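 active means ratio B-score over 3 SD below the library mean, with starting fluorescence within 5 SD of its mean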;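 further: negative B-score means less thallium flux so channel inhibition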
KCNQ1 act: potentiates or activates the human KCNQ1 potassium channel; P51787; B-score at 10 µM; CHO-K1 KCNQ1, thallium flux FluxOR fluorescence; hits give high values; 0.35% of 310,000 active;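 active means fluorescence ratio B-score, a plate-corrected score, at least three library SD, with initial intensity B-score within 5 SD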
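System: CHO-K1 cells stably expressing KCNQ1 / Medium: assay buffer for compound exposure, DMSO matched across wells / Reagent: thallium- and potassium-containing depolarizing buffer / Compound: one concentration, matched DMSO / Incubation: 20 min compound pretreatment at room temperature / Measured by: kinetic FluxOR fluorescence, 10 s baseline plus 110 s post-stimulus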
Kir21 inh: inhibitors of mouse Kir2.1 inward-rectifier potassium channel | B-score at 10 µM | 0.85% of 310,000 active | HEK293-Kir2.1, FluxOR thallium flux fluorescence; hits give low values | AID 1672;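 active means fluorescence ratio B-score at or below minus 3 SD of library scores, with starting-brightness B-score within 2 SD, cut at about -4.2 in these data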;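 further: channel flux triggered by added potassium and thallium sulfate stimulus; B-score of peak minus minimum fluorescence over baseline after thallium stimulus; more negative B-score means stronger Kir2.1 block with less thallium influx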
Target sequence (P35561 whole entry, looked up): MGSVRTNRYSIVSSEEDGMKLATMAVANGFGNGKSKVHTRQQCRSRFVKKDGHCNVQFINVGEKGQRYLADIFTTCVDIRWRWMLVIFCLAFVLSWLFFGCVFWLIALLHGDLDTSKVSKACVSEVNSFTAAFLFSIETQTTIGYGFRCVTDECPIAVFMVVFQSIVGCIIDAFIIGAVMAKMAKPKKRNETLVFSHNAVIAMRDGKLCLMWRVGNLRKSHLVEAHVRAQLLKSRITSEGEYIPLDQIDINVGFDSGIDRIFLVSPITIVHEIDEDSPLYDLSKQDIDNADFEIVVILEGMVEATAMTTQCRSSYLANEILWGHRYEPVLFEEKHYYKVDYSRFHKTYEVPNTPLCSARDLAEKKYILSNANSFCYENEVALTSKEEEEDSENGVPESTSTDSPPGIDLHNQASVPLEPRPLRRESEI
KCNQ1 block: blocks the human KCNQ1 potassium channel; AID 2642; P51787; 1.3% of 310,000 active; B-score at 10 µM; CHO-K1 KCNQ1, FluxOR thallium flux fluorescence; hits give high values;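 active means compounds whose thallium flux B-score, printed positive for inhibition, exceeds three library SD while starting fluorescence stays within three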;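 further: channel opened by potassium depolarization with thallium stimulus after 20 min compound exposure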
KCNK3 block: human KCNK3 channel inhibition, primary screen | O14649 | CHO-KCNK3 thallium flux, FluxOR fluorescence; hits give low values | B-score at 10 µM | 0.84% of 340,000 active;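 active means B-score under library mean minus 4 SD, starting fluorescence ratio at most library mean plus 5 SD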;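 further: more negative B-score means stronger inhibition of thallium flux through KCNK3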
hERG rescue: compounds protecting human hERG from proarrhythmic drug block; 0.51% of 310,000 active; AID 1511; CHO-hERG, FluxOR thallium flux, dofetilide IC70 present; activation (rescue from dofetilide block), less the hit threshold, % at 10 µM;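 active means activation above the mean of controls blocked by dofetilide plus 5 SD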;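 further: thallium influx through hERG after potassium depolarization seen as dye fluorescence rise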
Active calls of the source: *. Only some compounds are listed: those with a hit (about 3.8% of all), similar ones and a draw of the others.

For CCSc1nc2cc(C(=O)OC)ccc2c(=O)n1CC the results were KCNK9 block inactive, KCNQ1 act inactive, Kir21 inh -1.4, KCNQ1 block inactive, KCNK3 block inactive and hERG rescue 1.
Screening NC(=O)COC(=O)c1ccccc1Nc1ccc(SC(F)F)cc1 returned KCNK9 block inactive, KCNQ1 act inactive, Kir21 inh 2.2, KCNQ1 block inactive, KCNK3 block inactive and hERG rescue -9.
For CCn1c(CSCc2ccc(C)cc2)nnc1SCC(=O)NCc1ccccc1 the results were KCNK9 block inactive, KCNQ1 act inactive, Kir21 inh -6*, KCNQ1 block inactive, KCNK3 block inactive and hERG rescue -20.
`Cc1cccc(C)c1OCC(=O)NNC(=O)CNC(=O)c1ccc(OC(F)F)cc1` gave KCNK3 block inactive.
For O=S(=O)(NCc1csc(-c2cccnc2)n1)c1ccc(Br)cc1 the results were KCNK9 block inactive, KCNQ1 act inactive, Kir21 inh -7.7*, KCNQ1 block inactive, KCNK3 block inactive and hERG rescue -10.
O=C(Nc1ccc(Cl)cc1C(F)(F)F)C(Sc1nnc(-c2cccs2)o1)c1ccccc1 (centres undefined) was read as KCNK9 block inactive, KCNQ1 act inactive, Kir21 inh 1.9, KCNQ1 block 6*, KCNK3 block inactive and hERG rescue -12.
O=S(=O)(Nc1ccccc1N1CCCCC1)c1ccc(Cl)s1 was read as KCNK9 block -7.4*, KCNQ1 act inactive, Kir21 inh -0.34, KCNQ1 block inactive, KCNK3 block inactive and hERG rescue -4.
Screening COc1ccc(NC(=O)CN(C)C(=O)c2cc(-c3ccccc3)nc3ccccc23)cc1 returned KCNK9 block inactive, KCNQ1 act inactive, Kir21 inh -1.2, KCNQ1 block inactive, KCNK3 block inactive and hERG rescue -13.
`S=C1NCCc2ccc(Cl)cc2C1c1ccccc1` (centres undefined) gave KCNK3 block -10*.
NS(=O)(=O)c1ccc(CCNC(=O)c2cccc(OC(F)F)c2)cc1 was read as KCNK9 block inactive, KCNQ1 act inactive, Kir21 inh -0.95, KCNQ1 block inactive, KCNK3 block inactive and hERG rescue -7.
For CC(CN1CCN(Cc2ccccc2)CC1)c1ccccc1 (centres undefined) the results were KCNK9 block inactive, KCNQ1 act inactive, Kir21 inh 0.32, KCNQ1 block inactive, KCNK3 block inactive and hERG rescue -4.
For O=C(NCCc1ccccc1)C(=O)NCC1CCNCC1 the results were KCNK9 block inactive, KCNQ1 act inactive, Kir21 inh 0.27, KCNQ1 block inactive and hERG rescue 4.6*.
`N#CC(C#N)=C1C=CC=CN1/C(=C\c1ccco1)C(=O)c1ccccc1` gave KCNK3 block inactive.
For CCn1c(Cn2nnc(-c3ccccc3)n2)nnc1SCC(=O)Nc1ccc(C(C)=O)cc1 the results were KCNK9 block inactive, KCNQ1 act inactive, Kir21 inh -0.67, KCNQ1 block inactive, KCNK3 block inactive and hERG rescue 4.6*.
For CC(C#N)Sc1ncnc2sc(-c3ccccc3)cc12 (centres undefined) the results were KCNK9 block inactive, KCNQ1 act inactive, Kir21 inh -0.74, KCNQ1 block 6*, KCNK3 block inactive and hERG rescue -4.
For CN(Cc1ccccc1)C(=O)COc1ccccc1Cl the results were KCNK9 block inactive, KCNQ1 act inactive, Kir21 inh -0.08, KCNQ1 block inactive, KCNK3 block inactive and hERG rescue -4.
Screening Cc1ccccc1N1CCN(C(=O)c2cc(C3CC3)nn2-c2ccccc2)CC1 returned KCNK3 block -9*.
C=C1c2ccccc2S(=O)(=O)N(Cc2ccccc2)C1COCc1ccccc1 (centres undefined) was read as KCNK9 block -6.9*, KCNQ1 act inactive, Kir21 inh 0.53, KCNQ1 block inactive, KCNK3 block inactive and hERG rescue -7.
`Cn1ncc2c(O/N=C(\N)c3ccc(C(C)(C)C)cc3)ncnc21` gave KCNK9 block inactive, KCNQ1 act 10*, Kir21 inh -0.04, KCNQ1 block inactive, KCNK3 block inactive and hERG rescue -4.

Bioassay records (PubChem BioAssay)
